In ChEMBL document CHEMBL3864121, “Development of ebsulfur analogues as potent antibacterials against methicillin-resistant Staphylococcus aureus” (Bioorg Med Chem, 2016):
≈ marks a conversion by molar mass, not a printed value. Calls of active or inactive are those of the source. The calls are words filed in the database; no cut-off is given here.

Test system: Staphylococcus aureus
Assay: Antibacterial activity against methicillin-sensitive Staphylococcus aureus ATCC 6538 measured after overnight incubation by broth double-dilution method
Type: functional
Settings: not given
Procedure, shortened: (§1)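 MIC by broth double-dilution in liquid Mueller-Hinton medium. Values are reported in µg/mL.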

SMILES | MIC
CCCCCCCCn1sc2ccccc2c1=O | 1 µg/mL (≈ 3.8 µM)

Test system: Staphylococcus aureus
Assay: Antibacterial activity against methicillin-sensitive Staphylococcus aureus ATCC 25923 measured after overnight incubation by broth double-dilution method
Type: functional
Settings: not given
Procedure, shortened: as §1

SMILES | MIC
CCCCCCCCn1sc2ccccc2c1=O | 1 µg/mL (≈ 3.8 µM)

Test system: Staphylococcus aureus
Assay: Antibacterial activity against methicillin-sensitive Staphylococcus aureus ATCC 29213 measured after overnight incubation by broth double-dilution method
Type: functional
Settings: not given
Procedure, shortened: as §1

SMILES | MIC
CCCCCCCCn1sc2ccccc2c1=O | 1 µg/mL (≈ 3.8 µM)

Test system: Staphylococcus aureus
Assay: Antibacterial activity against methicillin-resistant Staphylococcus aureus ATCC 33591 measured after overnight incubation by broth double-dilution method
Type: functional
Settings: not given
Procedure, shortened: as §1

SMILES | MIC
CCCCCCCCn1sc2ccccc2c1=O | 0.5 µg/mL (≈ 1.9 µM)

Test system: Staphylococcus aureus
Assay: Antibacterial activity against methicillin-resistant Staphylococcus aureus 1 measured after overnight incubation by broth double-dilution method
Type: functional
Settings: not given
Procedure, shortened: as §1

SMILES | MIC
CCCCCCCCn1sc2ccccc2c1=O | 0.5 µg/mL (≈ 1.9 µM)

Test system: Staphylococcus aureus
Assay: Antibacterial activity against methicillin-resistant Staphylococcus aureus 2 measured after overnight incubation by broth double-dilution method
Type: functional
Settings: not given
Procedure, shortened: as §1

SMILES | MIC
CCCCCCCCn1sc2ccccc2c1=O | 1 µg/mL (≈ 3.8 µM)

Test system: Staphylococcus aureus
Assay: Antibacterial activity against methicillin-resistant Staphylococcus aureus BRS3 measured after overnight incubation by broth double-dilution method
Type: functional
Settings: not given
Procedure, shortened: as §1

SMILES | MIC
CCCCCCCCn1sc2ccccc2c1=O | 1 µg/mL (≈ 3.8 µM)

Test system: Staphylococcus aureus
Assay: Antibacterial activity against methicillin-resistant Staphylococcus aureus C1 measured after overnight incubation by broth double-dilution method
Type: functional
Settings: not given
Procedure, shortened: as §1

SMILES | MIC
CCCCCCCCn1sc2ccccc2c1=O | 1 µg/mL (≈ 3.8 µM)

Test system: Staphylococcus aureus
Assay: Antibacterial activity against methicillin-resistant Staphylococcus aureus C2 measured after overnight incubation by broth double-dilution method
Type: functional
Settings: not given
Procedure, shortened: as §1

SMILES | MIC
CCCCCCCCn1sc2ccccc2c1=O | 0.5 µg/mL (≈ 1.9 µM)

Test system: Staphylococcus aureus
Assay: Antibacterial activity against methicillin-resistant Staphylococcus aureus C7 measured after overnight incubation by broth double-dilution method
Type: functional
Settings: not given
Procedure, shortened: as §1

SMILES | MIC
CCCCCCCCn1sc2ccccc2c1=O | 1 µg/mL (≈ 3.8 µM)

Test system: Staphylococcus aureus
Assay: Antibacterial activity against methicillin-resistant Staphylococcus aureus C14 measured after overnight incubation by broth double-dilution method
Type: functional
Settings: not given
Procedure, shortened: as §1

SMILES | MIC
CCCCCCCCn1sc2ccccc2c1=O | 1 µg/mL (≈ 3.8 µM)

Test system: Staphylococcus aureus
Assay: Antibacterial activity against methicillin-resistant Staphylococcus aureus C16 measured after overnight incubation by broth double-dilution method
Type: functional
Settings: not given
Procedure, shortened: as §1

SMILES | MIC
CCCCCCCCn1sc2ccccc2c1=O | 2 µg/mL (≈ 7.59 µM)

Test system: Staphylococcus aureus
Assay: Antibacterial activity against methicillin-resistant Staphylococcus aureus C19 measured after overnight incubation by broth double-dilution method
Type: functional
Settings: not given
Procedure, shortened: as §1

SMILES | MIC
CCCCCCCCn1sc2ccccc2c1=O | 0.5 µg/mL (≈ 1.9 µM)

Test system: Staphylococcus aureus
Assay: Antibacterial activity against methicillin-resistant Staphylococcus aureus G1 measured after overnight incubation by broth double-dilution method
Type: functional
Settings: not given
Procedure, shortened: as §1

SMILES | MIC
CCCCCCCCn1sc2ccccc2c1=O | ≤ 0.25 µg/mL

Test system: Staphylococcus aureus
Assay: Antibacterial activity against methicillin-resistant Staphylococcus aureus G6 measured after overnight incubation by broth double-dilution method
Type: functional
Settings: not given
Procedure, shortened: as §1

SMILES | MIC
CCCCCCCCn1sc2ccccc2c1=O | 1 µg/mL (≈ 3.8 µM)

Test system: Staphylococcus aureus
Assay: Antibacterial activity against methicillin-resistant Staphylococcus aureus G12 measured after overnight incubation by broth double-dilution method
Type: functional
Settings: not given
Procedure, shortened: as §1

SMILES | MIC
CCCCCCCCn1sc2ccccc2c1=O | 1 µg/mL (≈ 3.8 µM)

Test system: Staphylococcus aureus
Assay: Antibacterial activity against methicillin-resistant Staphylococcus aureus G14 measured after overnight incubation by broth double-dilution method
Type: functional
Settings: not given
Procedure, shortened: as §1

SMILES | MIC
CCCCCCCCn1sc2ccccc2c1=O | 1 µg/mL (≈ 3.8 µM)

Test system: Staphylococcus aureus
Assay: Antibacterial activity against methicillin-resistant Staphylococcus aureus NRS4 measured after overnight incubation by broth double-dilution method
Type: functional
Settings: not given
Procedure, shortened: as §1

SMILES | MIC
CCCCCCCCn1sc2ccccc2c1=O | 1 µg/mL (≈ 3.8 µM)

Test system: Staphylococcus aureus
Assay: Antibacterial activity against methicillin-resistant Staphylococcus aureus NRS51 measured after overnight incubation by broth double-dilution method
Type: functional
Settings: not given
Procedure, shortened: as §1

SMILES | MIC
CCCCCCCCn1sc2ccccc2c1=O | 1 µg/mL (≈ 3.8 µM)

Test system: Staphylococcus aureus
Assay: Antibacterial activity against methicillin-resistant Staphylococcus aureus NRS77 measured after overnight incubation by broth double-dilution method
Type: functional
Settings: not given
Procedure, shortened: as §1

SMILES | MIC
CCCCCCCCn1sc2ccccc2c1=O | 1 µg/mL (≈ 3.8 µM)

Test system: Staphylococcus aureus
Assay: Antibacterial activity against methicillin-resistant Staphylococcus aureus S14 measured after overnight incubation by broth double-dilution method
Type: functional
Settings: not given
Procedure, shortened: as §1

SMILES | MIC
CCCCCCCCn1sc2ccccc2c1=O | ≤ 0.25 µg/mL

Test system: Staphylococcus aureus
Assay: Antibacterial activity against methicillin-resistant Staphylococcus aureus S17 measured after overnight incubation by broth double-dilution method
Type: functional
Settings: not given
Procedure, shortened: as §1

SMILES | MIC
CCCCCCCCn1sc2ccccc2c1=O | 1 µg/mL (≈ 3.8 µM)

Test system: Staphylococcus aureus
Assay: Antibacterial activity against methicillin-resistant Staphylococcus aureus S22 measured after overnight incubation by broth double-dilution method
Type: functional
Settings: not given
Procedure, shortened: as §1

SMILES | MIC
CCCCCCCCn1sc2ccccc2c1=O | 1 µg/mL (≈ 3.8 µM)

Test system: Staphylococcus aureus
Assay: Antibacterial activity against methicillin-resistant Staphylococcus aureus S24 measured after overnight incubation by broth double-dilution method
Type: functional
Settings: not given
Procedure, shortened: as §1

SMILES | MIC
CCCCCCCCn1sc2ccccc2c1=O | 1 µg/mL (≈ 3.8 µM)

Test system: Staphylococcus aureus
Assay: Antibacterial activity against methicillin-resistant Staphylococcus aureus USA100 measured after overnight incubation by broth double-dilution method
Type: functional
Settings: not given
Procedure, shortened: as §1

SMILES | MIC
CCCCCCCCn1sc2ccccc2c1=O | 2 µg/mL (≈ 7.59 µM)

Test system: Staphylococcus aureus
Assay: Antibacterial activity against methicillin-resistant Staphylococcus aureus USA200 measured after overnight incubation by broth double-dilution method
Type: functional
Settings: not given
Procedure, shortened: as §1

SMILES | MIC
CCCCCCCCn1sc2ccccc2c1=O | 3.9 µg/mL (≈ 14.8 µM)

Test system: Staphylococcus aureus
Assay: Antibacterial activity against methicillin-resistant Staphylococcus aureus USA300 measured after overnight incubation by broth double-dilution method
Type: functional
Settings: not given
Procedure, shortened: as §1

SMILES | MIC
CCCCCCCCn1sc2ccccc2c1=O | 2 µg/mL (≈ 7.59 µM)

Test system: Staphylococcus aureus
Assay: Antibacterial activity against methicillin-resistant Staphylococcus aureus USA600 measured after overnight incubation by broth double-dilution method
Type: functional
Settings: not given
Procedure, shortened: as §1

SMILES | MIC
CCCCCCCCn1sc2ccccc2c1=O | 3.9 µg/mL (≈ 14.8 µM)

Test system: Staphylococcus epidermidis
Assay: Antibacterial activity against Staphylococcus epidermidis ATCC 35984 measured after overnight incubation by broth double-dilution method
Type: functional
Settings: RP62A
Procedure, shortened: (§2)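 MIC by broth double-dilution in Mueller-Hinton medium. Re-testing at the time-kill inoculum used 1×10^6 CFU/mL.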

SMILES | MIC
CCCCCCCCn1sc2ccccc2c1=O | 1 µg/mL (≈ 3.8 µM)

Test system: Enterococcus faecalis
Assay: Antibacterial activity against Enterococcus faecalis ATCC 29212 measured after overnight incubation by broth double-dilution method
Type: functional
Settings: not given
Procedure, shortened: as §2

SMILES | MIC
CCCCCCCCn1sc2ccccc2c1=O | > 125 µg/mL

Test system: Enterococcus faecalis
Assay: Antibacterial activity against Enterococcus faecalis ATCC 49533 measured after overnight incubation by broth double-dilution method
Type: functional
Settings: not given
Procedure, shortened: as §2

SMILES | MIC
CCCCCCCCn1sc2ccccc2c1=O | > 125 µg/mL

Test system: Enterococcus faecium
Assay: Antibacterial activity against Enterococcus faecium BM4105-RF measured after overnight incubation by broth double-dilution method
Type: functional
Settings: not given
Procedure, shortened: as §1

SMILES | MIC
CCCCCCCCn1sc2ccccc2c1=O | 2 µg/mL (≈ 7.59 µM)

Test system: Enterococcus
Assay: Antibacterial activity against Vancomycin-resistant Enterococcus measured after overnight incubation by broth double-dilution method
Type: functional
Settings: not given
Procedure, shortened: as §1

SMILES | MIC
CCCCCCCCn1sc2ccccc2c1=O | 0.5 µg/mL (≈ 1.9 µM)

Test system: Listeria monocytogenes
Assay: Antibacterial activity against Listeria monocytogenes ATCC 19115 measured after overnight incubation by broth double-dilution method
Type: functional
Settings: not given
Procedure, shortened: as §2

SMILES | MIC
CCCCCCCCn1sc2ccccc2c1=O | 1 µg/mL (≈ 3.8 µM)

Test system: Mycolicibacterium smegmatis
Assay: Antibacterial activity against Mycobacterium smegmatis MC2-155 measured after overnight incubation by broth double-dilution method
Type: functional
Settings: str. MC2 155
Procedure, shortened: as §1

SMILES | MIC
CCCCCCCCn1sc2ccccc2c1=O | 2 µg/mL (≈ 7.59 µM)

Test system: Staphylococcus aureus
Assay: Bacteriostatic activity against methicillin-resistant Staphylococcus aureus S22 at 0.5 times MIC measured up to 3 to 6 hrs by time kill analysis
Type: functional
Settings: not given

SMILES | Activity
CCCCCCCCn1sc2ccccc2c1=O | Active

Test system: Staphylococcus aureus
Assay: Bacteriostatic activity against methicillin-resistant Staphylococcus aureus S22 at MIC measured up to 3 to 6 hrs by time kill analysis
Type: functional
Settings: not given

SMILES | Activity
CCCCCCCCn1sc2ccccc2c1=O | Active

Test system: Staphylococcus aureus
Assay: Bacteriostatic activity against methicillin-resistant Staphylococcus aureus S22 at 4 times MIC measured after 24 hrs by time kill analysis
Type: functional
Settings: not given

SMILES | Activity
CCCCCCCCn1sc2ccccc2c1=O | Active

Test system: Staphylococcus aureus
Assay: Antibiofilm activity against methicillin-sensitive Staphylococcus aureus ATCC 6538 assessed as reduction of biofilm at […] measured after 24 hrs by crystal violet staining based method relative to control
Type: functional
Parameters: scale not given: the % may be the effect or the level left
Settings: not given

SMILES | Activity
CCCCCCCCn1sc2ccccc2c1=O | 40%

Test system: not listed separately
Assay: Cytotoxicity against mouse RBCs assessed as hemolysis up to […] measured after 1 hr
Type: toxicity, Erythrocyte
Settings: mouse red blood cells, read-out: Activity

SMILES | hemolysis at 1 h
CCCCCCCCn1sc2ccccc2c1=O | ≤ 20%

Species on record: Mus musculus
Assay: Cytotoxicity against mouse RBCs assessed as hemolysis at 0.24 to 31.2 ug/ml measured after 1 hr
Type: toxicity
Settings: erythrocyte
Procedure, shortened: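 Murine red blood cells were exposed to compounds at various concentrations, with amikacin as a control. Percent hemolysis was scored against untreated cells (0%) and 1% Triton X (100%).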

SMILES | Activity
CCCCCCCCn1sc2ccccc2c1=O | Non-Toxic

Test system: not listed separately
Assay: Cytotoxicity against HEK293 cells assessed as cell death at […] measured after 24 hrs by resazurin dye-based fluorescence analysis relative to untreated control
Type: toxicity
Settings: human, hek293, 24 h

SMILES | Activity
CCCCCCCCn1sc2ccccc2c1=O | > 20%

Test system: Staphylococcus epidermidis RP62A
Assay: Inhibition of thioredoxin reductase in Staphylococcus epidermidis ATCC 35984 assessed as induction of ROS production at 1 to 4 times MIC measured after 1 hr by DCFH-DA staining-based fluorescence microscopic analysis
Settings: not given
Procedure, shortened: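 Untreated cells served as the negative control and 1 mM H2O2 as the positive control. Cells were stained with DCFH-DA (40 µg/mL) and ROS were visualized by fluorescence microscopy.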

SMILES | Activity
CCCCCCCCn1sc2ccccc2c1=O | Active

Test system: Staphylococcus aureus
Assay: Antibacterial activity against methicillin-resistant Staphylococcus aureus S22 using 1 10^6CFU/ml measured after overnight incubation by broth double-dilution method
Type: functional
Settings: not given

SMILES | Activity
CCCCCCCCn1sc2ccccc2c1=O | Active
